Reference: paper PMC6118327 (Biochimica et biophysica acta. Biomembranes, 2017)
Substitutions are numbered along the chain they refer to. Several values for one entry are separate records, joined by “and”; a condition that tells them apart may be missing. Equal entries are not always repeated.

B1: mUCP3: recombinant mouse uncoupling protein 3 reconstituted in planar lipid membranes (protein, UniProt P56501 1-308, looked up)
Putative mitochondrial …: MVGLQPSEVPPTTVVKFLGAGTAACFADLLTFPLDTAKVRLQIQGENPGAQSVQYRGVLGTILTMVRTEGPRSPYSGLVAGLHRQMSFASIRIGLYDSVKQFYTPKGADHSSVAIRILAGCTTGAMAVTCAQPTDVVKVRFQAMIRLGTGGERKYRGTMDAYRTIAREEGVRGLWKGTWPNITRNAIVNCAEMVTYDIIKEKLLESHLFTDNFPCHFVSAFGAGFCATVVASPVDVVKTRYMNAPLGRYRSPLHCMLKMVAQEGPTAFYKGFVPSFLRLGAWNVMMFVTYEQLKRALMKVQVLRESPF

How the values were obtained:
mUCP3 [1] = molecular target: T1, mUCP3 (Mus musculus, UniProt P56501); assay: AFM recognition imaging and force spectroscopy, PN-UCP bond lifetime; type: binding; conditions: for change of UCP3-PN lifetime with AA concentration: 15 mol% vs 10 mol% AA; for lifetime of mUCP3-PN interaction: PN bound to AFM tip, supported EPL membranes, pH 7.35, 21°C
T1 sequence (P56501 1-308): B1 Putative mitochondrial …
Method in brief: (§1)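 Mouse protein from E. coli inclusion bodies, solubilised in 2% SLS and reconstituted into EPL liposomes. Proteoliposomes incubated 10 min on fresh mica to form supported bilayers. For AA competition, mixed with AA liposomes to 1 mg/ml final lipid. AFM tips carried EDA-ATP, -ADP or -AMP via PEG-acetal linker. Recognition imaging plus force spectroscopy run in 50 mM Na₂SO₄/10 mM MES/10 mM Tris/0.6 mM EGTA, pH 7.35, 21°C. Lifetimes from maximum-likelihood Bell-Evans fits; mean ± SD, ≥3 experiments.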

mUCP1 [2] = molecular target: T2, mUCP1 (Mus musculus, UniProt P12242); assay: as above; type: binding; conditions: for change of UCP1-PN lifetime with AA concentration: 15 mol% vs 10 mol% AA; for lifetime of mUCP1-PN interaction: PN bound to AFM tip, supported EPL membranes, pH 7.35, 21°C
T2 sequence (P12242 1-307): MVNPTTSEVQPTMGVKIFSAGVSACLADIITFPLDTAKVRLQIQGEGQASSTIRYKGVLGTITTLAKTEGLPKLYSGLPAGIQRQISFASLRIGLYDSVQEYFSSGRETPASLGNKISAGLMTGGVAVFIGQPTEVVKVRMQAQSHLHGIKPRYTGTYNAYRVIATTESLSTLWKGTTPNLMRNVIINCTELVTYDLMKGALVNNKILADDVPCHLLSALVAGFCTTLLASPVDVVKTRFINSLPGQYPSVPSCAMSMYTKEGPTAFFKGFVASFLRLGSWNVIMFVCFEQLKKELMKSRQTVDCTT
Method in brief: as §1

mUCP3 [3] = molecular target: T1, mUCP3; type: biochemical; conditions: for dependence of mUCP3 inhibition on AA concentration: 10 vs 15 mol% AA, 1 mM ATP, 2 mM ADP, 5 mM AMP
Method in brief: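 Recombinant mouse protein reconstituted into DOPC/DOPE/CL (45:45:10) liposomes. Bilayers formed at 1.5 mg/ml lipid, 6 μg protein/mg lipid, AA 10 or 15 mol%. Run in 50 mM Na₂SO₄/10 mM MES/10 mM Tris/0.6 mM EGTA, pH 7.35, 32°C. I/V recorded −50 to +50 mV, including with 2 mM ATP. G from linear fit at 0 mV gives relative conductance. IC50 and maximum inhibition come from a four-parameter logistic fit. AA-dependence tested at 1 mM ATP, 2 mM ADP, 5 mM AMP. Mean ± SD, ≥3 experiments.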

mUCP1R183T = molecular target: T3, mUCP1R183T (Mus musculus, UniProt P12242, R183T); assay: Relative conductance of UCP1 mutant in planar bilayer membranes; type: biochemical; conditions: PN 5 mM; 15 mol% AA
T3 sequence (P12242 1-307 R183T): T2 sequence (P12242 1-307) with R183T
Method in brief: (§2)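 Arginine point mutants made by site-directed mutagenesis, expressed in E. coli Rosetta and reconstituted like wild type. Planar DOPC/DOPE/CL (45:45:10) bilayers carried 15 mol% AA; buffer pH 7.35, 32°C. Relative conductance compared with wild type after nucleotide addition: UCP1 mutants 5 mM ATP, ADP or AMP; UCP3 mutant 2 mM ATP, 4 mM ADP or 8 mM AMP. Mean ± SD, ≥3 experiments.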

mUCP3R84Q = molecular target: T4, mUCP3R84Q (Mus musculus, UniProt P56501, R84Q); assay: Relative conductance of UCP3 mutant in planar bilayer membranes; type: biochemical; conditions: 15 mol% AA; for inhibition of mutant compared to wild type mUCP3: 2 mM ATP, 4 mM ADP or 8 mM AMP
T4 sequence (P56501 1-308 R84Q): B1 Putative mitochondrial … with R84Q
Method in brief: as §2

mUCP1 [4] = molecular target: T2, mUCP1; type: biochemical; conditions: for extent of inhibition at high PN concentration: DOPC/DOPE/CL membranes, pH 7.35, 32°C
Method in brief: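 Inclusion-body mouse protein reconstituted into DOPC/DOPE/CL (45:45:10) proteoliposomes. Planar bilayers made at 1.5 mg/ml lipid, AA 10 or 15 mol% in the lipid solution, sulfate/MES/Tris/EGTA buffer pH 7.35, 32°C. I/V swept −50 to +50 mV; G at zero voltage from linear fit, normalised to AA-only and UCP+AA membranes. Titrations of nucleotides or phosphate fitted by four-parameter logistic for IC50 and maximum inhibition. AA comparison used 1 mM ATP, 2 mM ADP, 2 mM AMP. Mean ± SD, ≥3 experiments.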

mUCP1 R84Q = molecular target: T5, mUCP1 R84Q (Mus musculus, UniProt P12242, R84Q); assay: Relative conductance of UCP1 mutant in planar bilayer membranes; type: biochemical; conditions: PN 5 mM; 15 mol% AA
T5 sequence (P12242 1-307 R84Q): T2 sequence (P12242 1-307) with R84Q
Method in brief: as §2

mUCP1R277L = molecular target: T6, mUCP1R277L (Mus musculus, UniProt P12242, R277L); assay: as above; type: biochemical; conditions: PN 5 mM; 15 mol% AA
T6 sequence (P12242 1-307 R277L): T2 sequence (P12242 1-307) with R277L
Method in brief: as §2

mUCP3 R278L = molecular target: T7, mUCP3 R278L (Mus musculus, UniProt P56501, R278L); assay: Relative conductance of UCP3 mutant in planar bilayer membranes; type: biochemical; conditions: 3 mM ammonium-phosphate-dibasic; 15 mol% AA
T7 sequence (P56501 1-308 R278L): B1 Putative mitochondrial … with R278L

mUCP3 R184T = molecular target: T8, mUCP3 R184T (Mus musculus, UniProt P56501, R184T); assay: as above; type: biochemical; conditions: 3 mM ammonium-phosphate-dibasic; 15 mol% AA
T8 sequence (P56501 1-308 R184T): B1 Putative mitochondrial … with R184T

mUCP3 [5] = molecular target: T1, mUCP3; type: biochemical; conditions: membrane reconstituted with AA and mUCP3, pH gradient; seven independent experiments
[6] = lower FFA concentrations vs 15 mol% AA
[7] = DOPC/DOPE/CL membranes, 15 mol% AA, pH 7.35, 32°C

Molecule	change of UCP3-PN lifetime with AA concentration (mUCP3 [1])	lifetime of mUCP3-PN interaction (mUCP3 [1])	change of UCP1-PN lifetime with AA concentration (mUCP1 [2])	lifetime of mUCP1-PN interaction (mUCP1 [2])	dependence of mUCP3 inhibition on AA concentration (mUCP3 [3])	inhibition of mutant compared to mUCP1 wt (mUCP1R183T)	inhibition of mutant compared to wild type mUCP3 (mUCP3R84Q)	maximum inhibition of mUCP1 (mUCP1 [4]; 15 mol% AA)	extent of inhibition at high PN concentration (mUCP1 [4]; 15 mol% AA)	inhibition of mutant compared to mUCP1 wt (mUCP1 R84Q)	extent of inhibition at high inhibitor concentration (mUCP3 [3]; [7])	inhibition of mutant compared to mUCP1 wt (mUCP1R277L)	further results
Nc1ncnc2c1ncn2[C@@H]1O[C@H](COP(=O)(O)OP(=O)(O)O)[C@@H](O)[C@H]1O [ADP]	not significant	0.56 s	significantly increased	0.75 s	less	impaired inhibition	decreased the strength	lower than 100%	partially inhibit	did not affect			change in maximum inhibition of mUCP1 at lower FFA concentration (mUCP1 [4]; [6]): No change; effect of FFA concentration on IC50 of mUCP1 inhibition (mUCP1 [4]; [6]): affected
Nc1ncnc2c1ncn2[C@@H]1O[C@H](COP(=O)(O)O)[C@@H](O)[C@H]1O [AMP]	unaffected	0.13 s	unaffected	0.16 s			did not affect	lower than 100%	partially inhibit	did not affect	fully inhibit	no longer able to inhibit	
Nc1ncnc2c1ncn2[C@@H]1O[C@H](COP(=O)(O)OP(=O)(O)OP(=O)(O)O)[C@@H](O)[C@H]1O [ATP]	significantly increased	1.33 s	significantly increased	1.12 s	higher at lower AA concentration	similarly reduced	decreased the strength			similarly reduced		similarly reduced	current I and total membrane conductance G after addition of inhibitor (mUCP3 [3]; 2 mM ATP, 15 mol% AA): decreased; PN concentration at which maximum inhibition is achieved (mUCP3 [3]; [7]): approx. 4 mM
O=P(O)(O)O [Pi, inorganic phosphate]											only partial inhibition		effect of mutation on inhibition by phosphate (mUCP3 R278L): none of the arginine mutations had any effect; maximum inhibition of mUCP3 by Pi (mUCP3 [3]; 15 mol% AA, curve fitting): ~ 60%; IC50 (mUCP3 [3]; read-out: IC50 of Pi inhibition, 15 mol% AA, curve fitting): ~1 mM and 1 mM; effect of mutation on inhibition by phosphate (mUCP3R84Q; 3 mM ammonium-phosphate-dibasic): none of the arginine mutations had any effect; IC50 of mUCP1 inhibition by Pi compared with mUCP3 (mUCP1 [4]; 15 mol% AA, curve fitting): similar; maximum inhibition of mUCP1 by Pi compared with mUCP3 (mUCP1 [4]; 15 mol% AA, curve fitting): similar; effect of mutation on inhibition by phosphate (mUCP3 R184T): none of the arginine mutations had any effect
B1													proton transport rate κ (mUCP3 [5]): 2.56 ± 0.79 s⁻¹
